Laboratory results reported in ChEMBL document CHEMBL1158900, “Synthesis and antimitotic/cytotoxic activity of hemiasterlin analogues” (J Nat Prod, 2003).

Key:
[1] = tested on: MCF7; test: Antimitotic activity against human MCF7 cells expressing p53 mutant
[2] = tested on: MCF7; test: Cytotoxicity activity against human MCF7 cells expressing p53 mutant by MTT assay; type: functional, cell-based
In short: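 Human mammary carcinoma MCF-7 cells carrying a dominant-negative mutant p53 tumour suppressor gene (MCF-7 mup53). Cytotoxicity was read out by MTT assay, and the value reported is the IC50 in nM.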

| Compound | IC50 [1] [nM] | IC50 [2] [nM] |
| --- | --- | --- |
| CN[C@H](C(=O)N[C@H](C(=O)N(C)[C@H](/C=C(\C)C(=O)O)C(C)C)C(C)(C)C)C(C)(C)C | 6 | 6 |
| CN[C@H](C(=O)N[C@H](C(=O)N(C)[C@H](/C=C(\C)C(=O)O)C(C)C)C(C)(C)C)C(C)(C)c1cn(C)c2ccccc12 [HEMIASTERLIN] | 0.3 | 0.3 |
| CN[C@H](C(=O)N[C@H](C(=O)N[C@H](/C=C(\C)C(=O)O)C(C)C)C(C)(C)C)C(C)(C)c1ccccc1 | 20 | 15 |
| CC(=O)N(C)[C@H](C(=O)N[C@H](C(=O)N(C)[C@H](/C=C(\C)C(=O)O)C(C)C)C(C)(C)C)C(C)(C)c1cn(C)c2ccccc12 | 300 | 300 |
| CN[C@H](C(=O)N[C@H](C(=O)N(C)[C@@H](/C=C(\C)C(=O)O)C(C)C)C(C)(C)C)C(C)(C)c1cn(C)c2ccccc12 | 10 | 30 |
| CN[C@H](C(=O)N[C@H](C(=O)N(C)[C@H](/C=C(\C)C(=O)N[C@@H](CCCNC(=N)N)C(=O)O)C(C)C)C(C)(C)C)C(C)(C)c1cn(C)c2ccccc12 [CRIAMIDES A] | – | 1000 |
| CN[C@@H](C(=O)N[C@H](C(=O)N(C)[C@H](/C=C(\C)C(=O)O)C(C)C)C(C)(C)C)C(C)(C)c1ccccc1 | 10 | 25 |
| CN[C@H](C(=O)N[C@H](C(=O)N(C)[C@H](/C=C(\C)C(=O)OC)C(C)C)C(C)(C)C)C(C)(C)c1cn(C)c2ccccc12 [HEMIASTERLIN METHYL ESTER] | 0.5 | 0.5 |
| CN[C@H](C(=O)N[C@H](C(=O)N[C@H](/C=C(\C)C(=O)O)C(C)C)C(C)(C)C)C(C)(C)C | > 10000 | 1600 |
| CN[C@H](C(=O)N[C@H](C(=O)N(C)[C@H](/C=C(\C)C(=O)O)C(C)C)C(C)(C)C)C(C)C | 120 | 150 |
| CN[C@H](C(=O)N[C@H](C(=O)N(C)[C@H](C)/C=C(\C)C(=O)O)C(C)(C)C)C(C)(C)c1cn(C)c2ccccc12 | 200 | 40 |
| CN[C@@H](Cc1cn(C)c2ccccc12)C(=O)N[C@H](C(=O)N(C)C/C=C(\C)C(=O)O)C(C)(C)C | > 10000 | > 10000 |
| CN[C@@H](Cc1cn(C)c2ccccc12)C(=O)N[C@H](C(=O)N(C)[C@H](/C=C(\C)C(=O)O)C(C)C)C(C)(C)C | 300 | 60 |
| CN[C@@H](Cc1ccccc1)C(=O)N[C@H](C(=O)N(C)[C@H](/C=C(\C)C(=O)O)C(C)C)C(C)(C)C | 5000 | 4000 |
| CN[C@@H](Cc1cn(C)c2ccccc12)C(=O)N[C@H](C(=O)N(C)C(C)/C=C(\C)C(=O)O)C(C)(C)C (stereo not given in full) | 1100 | 2500 |
| C/C(=C\[C@H](C(C)C)N(C)C(=O)[C@@H](NC(=O)[C@@H](N)C(C)(C)c1cn(C)c2ccccc12)C(C)(C)C)C(=O)O | 30 | 50 |

| Compound | IC50 [1] [nM] | IC50 [2] [nM] |
| --- | --- | --- |
| CN[C@H](C(=O)N[C@H](C(=O)N(C)[C@H](/C=C(\C)C(=O)O)C(C)C)C(C)C)C(C)(C)c1c[nH]c2ccccc12 [HEMIASTERLINS B] | 200 | 7 |
| CN[C@H](C(=O)N[C@H](C(=O)N(C)[C@H](CC(C)C(=O)O)C(C)C)C(C)(C)C)C(C)(C)c1cn(C)c2ccccc12 (stereo not given in full) | 2.5 | – |
| CN[C@H](C(=O)N[C@H](C(=O)N(C)CCCC(=O)O)C(C)(C)C)C(C)(C)c1cn(C)c2ccccc12 | > 1000 | > 1000 |
| CN[C@H](C(=O)N[C@H](C(=O)N[C@H](/C=C(\C)C(=O)O)C(C)C)C(C)(C)C)C(C)(C)c1cn(C)c2ccccc12 | 0.15 | 0.25 |
| CN[C@H](C(=O)N[C@H](C(=O)N(C)[C@H](/C=C(\C)C(=O)O)C(C)C)C(C)(C)C)C(C)(C)c1c[nH]c2ccccc12 [HEMIASTERLINS A] | 2 | 2 |
| CN[C@H](C(=O)N[C@H](C(=O)N(C)[C@@H](C)/C=C(\C)C(=O)O)C(C)(C)C)C(C)(C)c1cn(C)c2ccccc12 | 4 | 4 |
| CCOC(=O)/C(C)=C/[C@H](C(C)C)N(C)C(=O)[C@@H](NC(=O)[C@@H](NC)C(C)(C)c1ccccc1)C(C)(C)C | 1 | 7 |
| C/C(=C\[C@H](C(C)C)N(C)C(=O)[C@@H](NC(=O)C(C)(C)C)C(C)(C)C)C(=O)O | > 10000 | > 10000 |
| CN[C@H](C(=O)N[C@H](C(=O)N(C)[C@H](/C=C(\C)C(=O)O)C(C)C)C(C)C)C(C)(C)c1cn(C)c2ccccc12 | 0.5 | 0.8 |
| C/C(=C\[C@H](C(C)C)N(C)C(=O)[C@@H](NC(=O)[C@H](C(C)(C)c1cn(C)c2ccccc12)[N+](C)(C)C)C(C)(C)C)C(=O)O | > 1000 | > 1000 |
| CN[C@H](C(=O)N[C@H](C(=O)N(C)C/C=C(\C)C(=O)O)C(C)(C)C)C(C)(C)c1cn(C)c2ccccc12 | > 10000 | > 10000 |
| CN[C@H](C(=O)N[C@H](C(=O)N(C)[C@H](/C=C(\C)C(=O)O)C(C)C)C(C)(C)C)C(C)(C)c1ccccc1 [TALTOBULIN] | 0.09 | 0.08 |
| CN[C@H](C(=O)N[C@H](C(=O)N(C)[C@H](/C=C(\C)C(=O)OC)C(C)C)C(C)(C)C)C(C)(C)c1ccccc1 | 2 | 3 |
| CC[C@H](NC(=O)[C@@H](NC)C(C)(C)c1cn(C)c2ccccc12)C(=O)N(C)[C@H](/C=C(\C)C(=O)O)C(C)C | 0.5 | 0.8 |
| C/C(=C\[C@H](C(C)C)N(C)C(=O)[C@@H](NC(=O)[C@@H](N)Cc1c[nH]c2ccccc12)C(C)(C)C)C(=O)O | 20 | 40 |
